A1 apoptosis 2 = A1 inhibition read as caspase activation; 24,000 tested, under 10 active; caspase activation, % (no concentration beside the values); MEF A1-2A-BIM cells, caspase-Glo luminescence, 3 h; percent of clofoctol response, DMSO zero; in the data active = caspase activation above about 5.9%
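Evaluation: Caspase-3/7 activity from luminescence increase | Assay system: A1-2A-BIM mouse embryonic fibroblasts | Quantity: 2500 MEF cells/well | Medium: RPMI-1640 plus 10% FBS | Detection: Caspase-Glo 3/7 luminescence, 1 h at room temperature | Dosing: 50 nL compound per well, pinned | Timing: Cells settled overnight, compound exposure 3 h at 37 °C, 5% CO2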
INS-1E ATP HTS = preserves ATP levels in cytokine-treated INS-1E cells; INS-1E cytokine-induced death, ATP luminescence, 48 h; normalised: neutral wells 0, positive control 100; 0.1% of 20,000 active; AID 488910; protection from cytokine-induced ATP loss, % at 10 µM;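 active = mean replicate protection from cytokine-induced ATP loss at least 50% and at least 75% of replicates each reaching 50%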
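Material: INS-1E rat cells; Quantity: 8000 cells/well; Buffer or medium: phenol-red-free RPMI with 5% fetal bovine serum; Probe or stimulus: cytokine cocktail of IFN-γ, TNF-α and IL-1β; Compound dosing: single test concentration per compound, delivered by pin transfer; Incubation: 48 h co-treatment, 10 min post-lysis read; Signal: CellTiter-Glo luminescence.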
T cruzi intra = blocks T. cruzi growth inside host cells; 4.9% of 22,000 active; AID 651903; activity score (inhibition), % at 5.01 µM; intracellular Trypanosoma cruzi in host cells, plate reader; in the data active = activity score above about 55%;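 note: parasites and compound incubated about four days before reading; 0% = median of neutral control wells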
Active calls of the source: *; . = no result given. The sample as a whole holds a higher share of hits than the screen did.

SMILES	A1 apoptosis 2	INS-1E ATP HTS	T cruzi intra
COc1ccc(CN(C)C[C@@H]2Oc3c(NC(=O)Nc4ccc(C(F)(F)F)cc4)cccc3C(=O)N([C@H](C)CO)C[C@@H]2C)cc1	-2	-36	81*
COC(=O)CCCCCCC(=O)N/N=C/c1cc(Br)ccc1O	0	-1	24
C[C@H]1CN([C@@H](C)CO)C(=O)CCCn2nncc2CO[C@H]1CN(C)Cc1ccc(Oc2ccccc2)cc1	-1	.	-14
CCn1c2ccccc2c2cc(/C=N/NC(=O)CCCCCCC(=O)OC)ccc21	.	18	31
O=C(N/N=C/c1c(O)ccc2ccccc12)c1ccccn1	0	.	.
Cc1noc(C)c1S(=O)(=O)Nc1ccc2c(c1)CC(=O)N([C@@H](C)CO)C[C@H](C)[C@@H](CN(C)Cc1ccccc1)O2	-1	2	27
C[C@H](CO)N1C[C@H](C)[C@@H](CN(C)Cc2ccc(Oc3ccccc3)cc2)Oc2c(NS(=O)(=O)c3ccc(Cl)cc3)cccc2C1=O	.	-15	65*
COc1ccc(S(=O)(=O)Nc2ccc3c(c2)CC(=O)N([C@H](C)CO)C[C@@H](C)[C@@H](CN(C)S(=O)(=O)c2ccc(C)cc2)O3)cc1	-1	8	61*
C=CCC/C=N/NC(=O)CCCCCCC(=O)Nc1ccccc1O	-1	4	-5
O=C(CCCCC(=O)N/N=C/c1cccc(O)c1)NO	.	-1	-22
O=C(NO)c1ccc(C(=O)N/N=C/c2ccc3ccccc3c2)cc1	.	3	-12
COc1ccc(S(=O)(=O)Nc2ccc3c(c2)C(=O)N([C@@H](C)CO)C[C@H](C)[C@@H](CN(C)C(=O)Nc2ccc(C(F)(F)F)cc2)OCCCC[C@@H](C)O3)cc1	-1	.	.
C[C@H](CO)N1C[C@H](C)[C@H](CN(C)Cc2ccc3c(c2)OCO3)Oc2c(NC(=O)c3cnccn3)cccc2C1=O	.	1	1
COC(=O)c1ccc([C@@H]2C=C(C(=O)O)O[C@H](OCCCCO)C2)cc1	0	.	.
C[C@H]1CN([C@@H](C)CO)C(=O)Cc2cc(NC(=O)Nc3cccc4ccccc34)ccc2O[C@H]1CN(C)Cc1ccccc1	0	-19	69*
C[C@H](CO)N1C[C@H](C)[C@H](CN(C)S(=O)(=O)c2cccs2)Oc2ncc(-c3cc4ccccc4o3)cc2C1=O	0	.	67*
COc1cccc(S(=O)(=O)N(C)C[C@@H]2Oc3ncc(-c4cccc(F)c4)cc3C(=O)N([C@H](C)CO)C[C@@H]2C)c1	.	.	30
COc1ccc(CN(C)C[C@@H]2Oc3ccc(NC(=O)Nc4cccc5ccccc45)cc3CC(=O)N([C@@H](C)CO)C[C@@H]2C)cc1	2	0	28
C[C@H](CO)N1C[C@H](C)[C@@H](CN(C)Cc2ccc(Oc3ccccc3)cc2)OCc2cnnn2CCCC1=O	2	.	83*
C[C@H]1CN([C@@H](C)CO)C(=O)c2cc(NC(=O)Nc3cccc4ccccc34)ccc2O[C@H]1CN(C)Cc1ccccc1	1	-5	-16
Cc1cc(C(=O)Nc2cccc3c2O[C@@H](CN(C)Cc2ccc(C(=O)Nc4ccccc4N)cc2)[C@@H](C)CN([C@H](C)CO)C3=O)n(C)n1	.	-15	54
Cc1ccc(S(=O)(=O)N(c2cccc(N=[N+]=[N-])c2)S(=O)(=O)c2ccc(C)cc2)cc1	0	.	.
C[C@H]1CN([C@@H](C)CO)C(=O)c2cccc(NC(=O)Nc3ccccc3)c2O[C@H]1CN(C)S(=O)(=O)c1ccccc1	-1	-5	-13
C[C@H](CO)N1C[C@H](C)[C@H](CN(C)C(=O)Nc2ccc(C(F)(F)F)cc2)Oc2ccc(NC(=O)Nc3ccc(C(F)(F)F)cc3)cc2C1=O	.	-20	74*
[N-]=[N+]=NCc1ccccc1C[C@@]1(C(=O)NCCN2CCOCC2)N=C(c2ccc(OCCCO)cc2)O[C@@H]1c1ccccc1	0	.	.
SMILES	A1 apoptosis 2	INS-1E ATP HTS	T cruzi intra
C[C@H](CO)N1C[C@H](C)[C@H](CN(C)C(=O)Nc2ccc3c(c2)OCO3)Oc2ncc(-c3cccc(C(F)(F)F)c3)cc2C1=O	.	.	67*
COC(=O)CCCCCCC(=O)N/N=C/c1cccc(Oc2ccccc2)c1	.	3	-6
Cc1ccc(S(=O)(=O)Nc2ccc3c(c2)C(=O)N([C@@H](C)CO)C[C@H](C)[C@@H](CN(C)Cc2ccc(C(F)(F)F)cc2)O3)cc1	.	.	65*
C[C@@H]1CN([C@H](C)CO)C(=O)Cc2cc(NC(=O)CCC(F)(F)F)ccc2O[C@H]1CN(C)Cc1ccc(C(F)(F)F)cc1	.	-7	49
O=C(CCCCCC(=O)Nc1ccccc1O)N/N=C/c1ccc(CO)o1	0	13	-4
C[C@H]1CN([C@@H](C)CO)C(=O)c2cccc(NC(=O)Nc3cccc4ccccc34)c2O[C@H]1CN(C)Cc1ccc(C(=O)Nc2ccccc2N)cc1	1	-10	68*
Cc1ccc(S(=O)(=O)Nc2ccc3c(c2)CC(=O)N([C@H](C)CO)C[C@@H](C)[C@@H](CN(C)Cc2ccc(Oc4ccccc4)cc2)O3)cc1	.	-22	65*
C[C@@H]1CN([C@@H](C)CO)C(=O)c2cccc(NC(=O)Nc3ccccc3)c2O[C@@H]1CN(C)Cc1ccc(C(=O)Nc2ccccc2N)cc1	.	46	66*
CCO[C@@H]1OC(C(=O)N2CCOCC2)=C[C@H](c2ccc3c(c2)OCO3)[C@H]1CCCO	1	.	.
O=C(N/N=C/c1ccoc1)c1ccccn1	.	-1	-4
C[C@@H]1CN([C@H](C)CO)C(=O)Cc2cc(N(C)C)ccc2O[C@H]1CN(C)Cc1ccc(Oc2ccccc2)cc1	.	-27	57*
COc1ccc(O)c(/C=N/NC(=O)CCCCCC(=O)Nc2ccccc2O)c1	.	8	4
COc1ccc(S(=O)(=O)NC2CCN(Cc3cccc(OCCO)c3)CC2)cc1	0	.	.
O=C(N/N=C/c1ccc2c(c1)CCO2)c1ccccc1O	-5	-30	-6
C[C@H]1CN([C@@H](C)CO)C(=O)c2cccc(NC(=O)c3ccncc3)c2O[C@H]1CN(C)C(=O)Nc1ccccc1	0	4	79*
O=C(N/N=C/c1cccnc1)c1ccccn1	-4	.	.
C[C@@H]1CN([C@@H](C)CO)C(=O)c2cccc(NC(=O)c3ccncc3)c2O[C@H]1CN(C)Cc1ccc(Cl)c(Cl)c1	0	3	78*

Compound activity: PubChem, Broad Institute
